Assay outcomes: PubChem, several laboratories
In the library only some 1.9% were active in any assay of this set; here they are far more common.
pCIP destab – p/CIP protein destabilization; Q05BA5; F442A p/CIP-EGFP cells, EGFP fluorescence, 16 h; decrease of EGFP signal, % at 10 µM; hit rate 0.01% among 290,000;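 active = EGFP signal decrease of at least 30% at 10 µM or well 3 SD below plate mean, unless failing retest; inactive = the rest, including hits failing retest or dose response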
DNA FID counter – displaces DNA intercalator in HCV helicase counter-screen | inhibition, % at 7.9 µM | hit rate 0.17% among 290,000 | DNA fluorescent intercalator displacement, fluorescence; in the data active = inhibition above about 37%;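 note: higher means more ethidium bromide displaced from hairpin DNA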
NS3 helicase inh – inhibitors of Hepatitis C virus NS3 helicase; NS3 helicase DNA unwinding, Cy5 molecular beacon fluorescence; inhibition, % at 10.9 µM; hit rate 0.56% among 290,000; AID 1800;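 active = inhibition above the mean of all tested compounds plus 3 SD, set per campaign, cut at about 35% in these data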
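test system = hepatitis C virus NS3 helicase domain fragment enzyme | reagent = annealed dual-labelled DNA beacon duplex, ATP-started | times = 1 h at 25 °C | detection = Cy5 fluorescence, 0 and 60 min reads | read-out basis = percent inhibition from t60/t0 fluorescence ratio | control set = DMSO and thioflavine S | replication = one well per compound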
core dimer inh – blocks dimerization of HCV core protein; inhibition, % at 5 µM; TR-FRET GST/Flag-core106 dimerization, 1536-well; hit rate 0.33% among 300,000;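 active = inhibition above the mean of all tested compounds plus 3 SD, set per screening campaign, cut at about 45% in these data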
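Assay system: tagged HCV core106 pair (GST and Flag); medium: KF-containing HEPES buffer, pH 7.45, DTT, CHAPS, BSA; also added: Eu donor and XL665 acceptor anti-tag antibodies; dosing: 5 µM single dose; timing: compound-protein-antibody incubation 4 h at 22.5 °C; signal: TR-FRET 671 and 617 nm emission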
GPR7 antag – blocks human GPR7 receptor signaling. GPR7-expressing cells, fluorescence antagonist assay. inhibition, % at 4.4 µM. hit rate 1.1% among 290,000; in the data active = inhibition above about 16%, passing the limit was not always enough;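 note: cells stimulated with the agonist NPW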
Of the large screens only hits and unclear results are named; the others gave an inactive call.

COc1cccc(OCc2cc(C(=O)N(C)C3CC(C)(C)NC(C)(C)C3)no2)c1	none
CCN(CC)C(=O)c1sc(NC(=O)c2cccnc2)c(C(=O)OC)c1C	none
O=[N+]([O-])c1ccc(N2CCN(c3ccccc3)CC2)nc1	none
Cc1ccc(CSc2cc(C)[nH]c(=O)n2)cc1	core dimer inh 53.2
C#CCOCCOCCOCCNc1nc(N2CCN(C(=O)[C@H](CCCCN)n3cc([C@@H](N)CO)nn3)CC2)nc(N2CCN(C(=O)[C@H](Cc3ccc(O)cc3)n3cc([C@@H](N)CC(C)C)nn3)CC2)n1	DNA FID counter 54
O=C(Cc1coc2cc3c(cc12)CCC3)OCc1cc(=O)n2c(n1)sc1ccccc12	core dimer inh 57.4
CC1(C)Cc2c(C#N)c(NCc3ccco3)nc(-c3ccco3)c2CO1	core dimer inh 52
C=CCNC(=S)N1CCN(c2ccc([N+](=O)[O-])cc2)CC1	none
Cc1cccn2c(=O)c3cc(C(=O)NC4CCCC4)c(=N)n(CCCN4CCOCC4)c3nc12	DNA FID counter 41
Oc1ccccc1CNc1ccc(Br)cn1	GPR7 antag 69
Cc1ccc(NS(=O)(=O)c2ccc(OCC(=O)NCc3ccncc3)cc2)cc1	none
Nc1nc(-c2ccccc2)cc(N2CCCCC2)n1	GPR7 antag 13.9
N#C/C(=C(/O)COC(=O)c1ccc2c(c1)OCCO2)c1nc2ccccc2[nH]1	core dimer inh 58.4
Cc1onc(-c2ccccc2)c1C(=O)Nc1nc(-c2ccccc2)cs1	core dimer inh 54.0
CSc1nc(N)nc(SCC(=O)c2ccc(C)cc2)c1C#N	core dimer inh 48
CCc1ccc(-n2cccc2/C=C2/C(=N)N3C(=NC2=O)SN=C3S(C)(=O)=O)cc1	core dimer inh 48.7
C/C(=N\NC(=O)C1CC1)c1ccc(N2CCOCC2)cc1	GPR7 antag 17
O=C(Nc1ccc2c(c1)OCO2)c1cnn2cccnc12	GPR7 antag 17.2
CCC(C)(C)NC(=O)C1CC(=O)N(CCc2ccc(F)cc2)C1 (configuration not stated)	none
O=C(N1CCC(n2nc(-c3ccccc3)oc2=O)CC1)C1(c2ccc(Cl)cc2)CC1	none
OC(COc1ccccc1)Cn1c2ccccc2c2ccccc21 (configuration not stated)	none
O=C(NCC(=O)N(c1ccc(F)cc1)C(C(=O)NC1CCCC1)c1cccnc1)c1ccco1 (configuration not stated)	none
O=C1CCN(Cc2ccc(O)cc2)CCN1[C@H](CO)c1ccccc1	none
COc1ccc(/C=C/C(=O)Oc2cccc(/C=N/NC(=O)c3cccc(F)c3)c2)cc1	GPR7 antag 18
C#CCOCCOCCOCCNc1nc(N2CCN(C(=O)[C@H]([C@@H](C)CC)n3cc([C@@H](N)Cc4ccc(O)cc4)nn3)CC2)nc(N2CCN(C(=O)[C@H](CCCCN)n3cc([C@@H](N)CO)nn3)CC2)n1	DNA FID counter 58
CCOC(=O)c1c(C)n(C)c2ccc(OC(=O)c3ccc([N+](=O)[O-])cc3)cc12	none
N#Cc1c(N)sc(=S)c2c1CCN(Cc1ccccc1)C2	core dimer inh 56.7 (no result: DNA FID counter, NS3 helicase inh, GPR7 antag)
Cc1csc(NC(=O)CCc2nc3ccccc3s2)n1	core dimer inh 55.4
Cc1ccc(/C=C2\SC(=S)N(CC3CCCO3)C2=O)o1 (configuration not stated)	none
Cc1cc(N)ccc1-n1c(C)ccc1C	none
Clc1ccc(CSc2nncn2-c2ccc3c(c2)OCCO3)cc1	GPR7 antag 19
COc1ccc(-c2c[n+](CC(=O)OC3CC(C)CCC3C(C)C)c3n2CCC3)cc1 (configuration not stated)	GPR7 antag 41.6
COc1cccc(-n2nnnc2S(C)(=O)=O)c1	GPR7 antag 28.0
CCN(c1ccccc1)C1(O)C(=O)c2ccccc2C1=O	GPR7 antag 19.6
O=C(Nc1ccc(C2=NCCN2)cc1)c1ccc(C(=O)Nc2ccc(C3=NCCN3)cc2)c(Cl)c1	DNA FID counter 36.7
CCOC(=O)c1cnc(N2CCN(c3ccccc3)CC2)[nH]c1=O	none (no result: core dimer inh)
Nc1c(C(=O)Nc2ccccc2F)sc2nc(-c3cccnc3)ccc12	none
Cc1cc(Cl)ccc1OCC(=O)N1CCCCC1	none
Cc1cc(OCCCCCNCCO)cc(C)c1Cl	GPR7 antag 19.1
Cc1ccc(C)n1-c1ccc(-c2nnco2)cc1	core dimer inh 67.1
Cc1nnc(SCC(=O)NC2CCCCCC2)n1C(C)C	none
Cc1ccc(CCNC(=O)c2cccc(NC3=NC4CS(=O)(=O)CC4S3)c2)cc1 (configuration not stated)	none
O=c1cc(CN2CCc3ccccc32)nc2sccn12	core dimer inh 85.9
CC1(C)Oc2ccc(C(=O)NN)cc2NC1=O	none
COc1ccc(NC(=O)CSc2nc(C)cs2)c(OC)c1	none
Cc1nc2cc(NC(=O)Nc3cccc4ccccc34)ccc2n1C	none
CC1=C/C(=N\OS(=O)(=O)c2ccccc2)C(C(C)C)=CC1=O	GPR7 antag 43.8
O=C(CCc1ccccc1)Nc1cc2c3c(c1)CC(=O)N3CCC2	none (no result: pCIP destab, DNA FID counter, NS3 helicase inh, GPR7 antag)
COc1ccc(OC)c(C(C(=O)NC2CCCCC2)N(C(=O)c2ccccn2)c2cccnc2)c1 (configuration not stated)	none
CN(C(=O)COC(=O)C1CCN(S(=O)(=O)c2cccs2)CC1)c1ccccc1	none
CCN(CC)S(=O)(=O)c1cccc(C(=O)NNC(=O)c2ccc3[nH]c(=O)c(=O)[nH]c3c2)c1	none
CC(C)Cc1nnc(NC(=O)Cc2cccs2)s1	core dimer inh 67.2
CC(=O)c1ccc(OCC(O)COc2ccc(C(C)=O)cc2)cc1	none
COc1ccc(C(C(=O)Nc2ccc(C(C)C)cc2)N(C)C(=O)c2ccc(=O)[nH]c2)cc1 (configuration not stated)	none
CCc1cccc(C)c1N=Cc1c(O)c2ccccc2oc1=O	none
Cc1cc(C(=O)OCC(=O)Nc2sc3c(c2C#N)CCC(C)C3)c2ccccc2n1 (configuration not stated)	core dimer inh 53.1
O=[N+]([O-])c1ccc(N=Nc2c(Cl)cc(O)cc2Cl)cc1	GPR7 antag 62
O=C(O)CCC1c2cc3c4cc2OC2Oc5cc6c(cc51)C(CCC(=O)O)c1cc5c7cc1OC(O6)c1cc6cc(c1)Oc1cc(cc(C(=O)O)c1)Oc1cc8cc(c1)C(Oc1cc(c(cc1C5CCC(=O)O)C3CCC(=O)O)OC(O4)c1cc(cc(c1)Oc1cc(cc(C(=O)O)c1)O8)Oc1cc(cc(C(=O)O)c1)Oc1cc(cc2c1)Oc1cc(cc(C(=O)O)c1)O6)O7 (configuration not stated)	core dimer inh 60.7 (no result: pCIP destab, DNA FID counter, NS3 helicase inh, GPR7 antag)
C=CCn1c(SCC(=O)Nc2ccc(O)cc2)nc2sc(CC)cc2c1=O	none
Cn1cccc1CC(=O)N/N=C/c1cc([N+](=O)[O-])ccc1Cl	core dimer inh 48.1
